Laboratory results as given in PMC6239893 (Nature chemical biology, 2018).

Assays:
[1] = test system: COX1 aI5γ group II intron; experiment: Analysis of splicing in S. cerevisiae by qRT-PCR; format: cell-based; settings: S. cerevisiae in YPGE, 4 h; 19 64 μg/mL, 18 32 μg/mL, 12 32 μg/mL, 3 64 μg/mL
[2] = test system: ai5γ intron with short exons (SE RNA); experiment: Radioanalytic self-splicing assay; format: biochemical, S. cerevisiae; settings: relative to lead compound; IC50 and Ki assays
Procedure, shortened: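 Internally ³²P-labelled ai5γ precursor with short exons (2 nM) self-spliced at 30 °C with a range of test compound concentrations. Buffer was 50 mM MOPS pH 7.5, 8 mM MgCl₂, 100 mM KCl. First-order splicing rates were fitted to k_obs = k_max/(1+[I]/K_i) to give K_i. Each determination was repeated 2–4 times; mean ± s.e.m.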

[3] = test system: ai5γ group II intron (D135 ribozyme); experiment: Fluorescent D135 ribozyme cleavage assay; format: biochemical, S. cerevisiae; settings: compared with the parental molecule 7
[4] = test system: S. cerevisiae wild-type (NP40–36a) and intronless (XPM46) strains; experiment: S. cerevisiae growth assays, wild-type vs mtDNA intronless strain; format: cell-based; settings: YPGE medium, 64 or 128 μg/mL
Procedure, shortened: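 Wild-type NP40–36a and mtDNA intronless XPM46 strains were grown overnight with shaking to mid-log phase in YPGE at 30 °C. Equal cell numbers were serially diluted 1:5 and plated on YPD or YPGE. Plates held DMSO or test compound at 64 or 128 µg/mL final. Plates grew at 30 °C for 1 day (YPD), 2 days (YPGE with DMSO) or 18 days (YPGE with compound). Done twice.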

Cc1ccncc1-c1ccc2oc(C(=O)c3cc(O)c(O)c(O)c3)cc2c1 [Compound 12]
Splicing of COX1 aI5γ group II intron in vivo (unspliced precursor, qRT-PCR) [1]: inhibit splicing

COc1ccc(CNC(=O)c2cc(O)c(O)c(O)c2)cc1OC [Compound 10]
In vitro inhibitory activity in SAR (in words) [2]: substantial loss of activity

CCCCNS(=O)(=O)c1ccc(-c2ccc(-c3nc(-c4cc(O)c(O)c(O)c4)cs3)cc2)cc1 [Compound 11]
In vitro inhibitory activity in SAR (in words) [2]: substantial loss of activity

O=C(c1cc(O)c(O)c(O)c1)c1cc2ccccc2o1 [Compound 9]
Increase in in vitro potency [3]: 2 fold

O=C1/C(=C/c2ccc(O)c(O)c2)Oc2cc(O)cc(O)c21 [Compound 2]
In vitro inhibitory activity in SAR (in words) [2]: inactivated

CC(=O)c1ccc(-c2ccc3oc(C(=O)c4cc(O)c(O)c(O)c4)cc3c2)cc1 [Compound 18]
Growth of intronless strain versus wild-type strain in presence of compound [4]: much more resistant
Splicing of COX1 aI5γ group II intron in vivo (unspliced precursor, qRT-PCR) [1]: inhibit splicing

O=C1/C(=C/c2cc(O)cc(O)c2)Oc2cc(O)cc(O)c21 [Compound 3]
Splicing of COX1 aI5γ group II intron in vivo (unspliced precursor, qRT-PCR) [1]: inactive
